Experimental data pooled from the literature.
Each line is one published result; the experiments were not run side by side.
Organism: Plasmodium falciparum
Observed: parasite growth

The IC50 of `COC1=CC(c2ccco2)=NC1=Cc1ccc(CCCCCCCCCC(C)O)[nH]1` (stereo not drawn) is reported as over 2500 nM (7G8; drug-resistant strain, blood stage).
With `CCN(CC)CCCC(C)Nc1ccnc2cc(Cl)ccc12` (stereo not drawn) the IC50 was 0.234 µg/mL (imaging; W2; 48 h, drug-resistant strain, blood stage).
With `CC1=C(C)C(c2ccc[nH]2)=NC1=Cc1ccc(CCCCCCCCCC(C)O)[nH]1` (stereo not drawn) the IC50 was 1190 nM (DD2; drug-resistant strain, blood stage).
`NC(N)=NC(=O)c1cc(C#Cc2ccc(C(F)(F)F)c(C(=O)Nc3ccccn3)c2)cc(C(F)(F)F)c1` gave an IC50 of 19 nM (K1; drug-resistant strain, blood stage).
`Brc1ccc2c(c1)nc(C1CCNCC1)n2Cc1ccccc1` has an IC50 of 61 nM (K1; drug-resistant strain, blood stage).
For `COc1cc(CO)c(-c2ccc3c(c2O)[C@@H](C)N[C@H](C)C3)c2cccc(O)c12`, the IC50 was 303 nM (SYBR Green; W2; drug-resistant strain, blood stage).
`C[C@@H]1CC[C@H]2[C@@H](C)C(=O)O[C@@H]3O[C@@]4(C)CC[C@@H]1[C@]32OO4` has an IC50 of 0.0038 µg/mL (W2; 72 h, drug-resistant strain, blood stage).
`COC1=CC(c2ccc[nH]2)=NC1=Cc1ccc(CCCCCCCCCCCCO)[nH]1` gave an IC50 of 58 nM (7G8; drug-resistant strain, blood stage).
`CCN(CC)CCCC(C)Nc1ccnc2cc(Cl)ccc12` (stereo not drawn) has an IC50 of 280 nM (K1; drug-resistant strain, blood stage).
`Clc1ccc2c(c1)nc(NCCNCc1ccccc1)n2Cc1ccccc1` has an IC50 of 212 nM (K1; drug-resistant strain, blood stage).
For `CCN(CC)CCCC(C)Nc1ccnc2cc(Cl)ccc12` (stereo not drawn), the IC50 was 0.155 µg/mL (W2; 72 h, drug-resistant strain, blood stage).
The IC50 of `NCCCNc1nc2cc(Br)ccc2n1Cc1ccccc1` is reported as 1010 nM (K1; drug-resistant strain, blood stage).
`CCN(CC)CCCC(C)Nc1ccnc2cc(Cl)ccc12` (stereo not drawn) gave an IC50 of 102 nM (DD2; drug-resistant strain, blood stage).
With `OC(c1cc(C(F)(F)F)nc2c(C(F)(F)F)cccc12)C1CCCCN1` (stereo not drawn) the IC50 was 4.8 nM (3D7; blood stage).
For `Clc1ccc2c(nc(N3CCNCC3)n2Cc2ccccc2)c1Cl`, the IC50 was 32 nM (K1; drug-resistant strain, blood stage).
`CCN(CC)CCCC(C)Nc1ccnc2cc(Cl)ccc12` (stereo not drawn) has an IC50 of 10.9 nM (blood stage).
For `CCc1ccc(C2=NC(=Cc3ccc(CCCCCCCCCC(C)O)[nH]3)C(OC)=C2)[nH]1` (stereo not drawn), the IC50 was 15 nM (DD2; drug-resistant strain, blood stage).
The IC50 of `CCN(CC)CCCC(C)Nc1ccnc2cc(Cl)ccc12` (stereo not drawn) is reported as 0.15 µg/mL (W2; drug-resistant strain, blood stage).
With `COC1=CC(c2cccn2C)=NC1=Cc1ccc(CCCCCCCCCC(C)O)[nH]1` (stereo not drawn) the IC50 was over 2500 nM (DD2; drug-resistant strain, blood stage).
`CCCCCCCCCCOc1cc2c(O)c(C(=O)OCC)cnc2cc1OCC` gave an IC50 of under 5.7 nM (SYBR Green; 3D7; blood stage).
With `COC1=CC(c2ccc[nH]2)=NC1=Cc1ccc(CCCCCCCCCCCO)[nH]1` the IC50 was 36 nM (DD2; drug-resistant strain, blood stage).
`CCN(CC)CCCC(C)Nc1ccnc2cc(Cl)ccc12` (stereo not drawn) has an IC50 of 0.02 µg/mL (D6; blood stage).
The IC50 of `COC1=CC(c2ccc[nH]2)=NC1=Cc1ccc(CCCCCCCCCCO)[nH]1` is reported as 80 nM (DD2; drug-resistant strain, blood stage).
For `NCCNc1nc2cc(Cl)ccc2n1Cc1ccccc1`, the IC50 was 339 nM (K1; drug-resistant strain, blood stage).
